ERAP1 inh: blocks human ERAP1 aminopeptidase activity | Q9NZ08 | recombinant ERAP1, Leu-AMC fluorescence, 60 min | inhibition, % at 10.7 µM | 0.15% of 340,000 active | AID 652197;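 active means mean replicate inhibition of at least 30%, or all replicates individually reaching that 30% level; inactive means mean below 30% and not every replicate reaching it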
DENV2 CPE rescue: inhibitors of DENV2 cytopathic effect. DENV2-infected cells, cytopathic effect rescue, plate reader. CPE inhibition, % at 9.99 µM. 1.7% of 350,000 active; in the data active means CPE inhibition above about 20%, passing the limit was not always enough; tested in BHK-21 cells
CAL PDZ FP-1: human CAL PDZ-peptide interaction inhibition. Q9HD26. purified CAL PDZ, TMR-peptide fluorescence polarization, 1 h. inhibition, % at 20 µM. 0.02% of 330,000 active. AID 504414;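 active means highest replicate inhibition of at least 40%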
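System: purified tagged CAL PDZ domain construct (CerCALP). Schedule: 1 h incubation at room temperature before polarization reading. Medium: 25 mM sodium phosphate pH 7.4, 150 mM NaCl, TCEP, IgG, Thesit. Read-out: percent inhibition from loss of millipolarization. Measured by: FP readout, S and P plane fluorescence. Probe or stimulus: fluorescent TMR peptide probe.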
S100A4 MyoIIA: S100A4-myosin IIA interaction inhibition | AID 652163 | inhibition, % at 10.7 µM | 0.14% of 360,000 active | S100A4/TAMRA-MyoIIA peptide fluorescence polarization;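 active means mean inhibition of at least 70% across replicates, with every replicate also reaching that level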
Target sequence (P26447 whole entry, looked up): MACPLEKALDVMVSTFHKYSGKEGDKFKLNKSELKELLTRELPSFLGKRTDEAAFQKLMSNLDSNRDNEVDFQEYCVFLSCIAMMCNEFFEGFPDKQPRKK
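Compound dosing: one dose per compound; test system: human S100A4 monomer with TAMRA-labelled myosin IIA peptide; probe or stimulus: TAMRA-labelled myosin IIA heavy-chain peptide probe, 5 nM; medium: HEPES buffer with Ca2+, pH 7.2; schedule: 5 min incubation before reading; benchmarks: neutral control DMSO, positive control TFP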
SIRT5 inh: sirtuin-5 (human) deacylase inhibition; Purified SirT5, succinyl-peptide AMC, trypsin-coupled fluorescence; 1.1% of 330,000 active; inhibition, % at 15 µM; in the data active means inhibition above about 15%
Target sequence (Q9NXA8 whole entry, looked up): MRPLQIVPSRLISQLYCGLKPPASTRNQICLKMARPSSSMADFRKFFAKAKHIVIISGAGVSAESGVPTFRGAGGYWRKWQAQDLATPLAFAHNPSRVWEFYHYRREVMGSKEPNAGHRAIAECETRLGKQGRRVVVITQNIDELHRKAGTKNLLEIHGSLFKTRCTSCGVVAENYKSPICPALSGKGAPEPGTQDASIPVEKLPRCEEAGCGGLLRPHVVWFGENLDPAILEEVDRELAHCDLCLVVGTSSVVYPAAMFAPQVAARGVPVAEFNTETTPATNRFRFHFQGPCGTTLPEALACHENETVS
CAL PDZ FP-2: inhibitors of human CAL PDZ peptide binding; 0.92% of 300,000 active; inhibition, % at 24.9 µM; Q9HD26; AID 602252; purified CAL PDZ, TMR-peptide fluorescence polarization, 1 h;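 active means mean inhibition of at least 30% with at least half of replicates also reaching 30%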
Hits are given with their value. Rows were chosen to be rich in hits. Some 2.9% of all compounds tested hit in one or more screens of this group.

`CN1C(C)(C)c2ccccc2OS1(=O)=O` gave ERAP1 inh inactive, DENV2 CPE rescue 25, CAL PDZ FP-1 inactive, S100A4 MyoIIA inactive, SIRT5 inh inactive and CAL PDZ FP-2 inactive.
`O=C(C[C@H]1CC[C@H](NC(=O)Nc2ccc3c(c2)OCO3)[C@@H](CO)O1)NCc1ccccc1` gave ERAP1 inh inactive, DENV2 CPE rescue inactive, S100A4 MyoIIA inactive and SIRT5 inh inactive.
`CC(C)C#Cc1ccc2c(c1)O[C@@H](CN(C)C(=O)c1cccnc1)[C@@H](C)CN([C@H](C)CO)S2(=O)=O` gave ERAP1 inh inactive, DENV2 CPE rescue inactive, S100A4 MyoIIA inactive and SIRT5 inh inactive.
CC=Cc1ccc2n(c1=O)C[C@@H]1[C@@H](CO)[C@H](C(=O)N(C)C)[C@H]2N1CC1CCCC1 (mixture of isomers) was read as ERAP1 inh inactive, DENV2 CPE rescue inactive, S100A4 MyoIIA inactive and SIRT5 inh inactive.
`Cc1ccccc1-n1nnnc1SCC(=O)c1c(N)n(C)c(=O)n(C)c1=O` gave ERAP1 inh inactive, DENV2 CPE rescue inactive, CAL PDZ FP-1 inactive, S100A4 MyoIIA inactive, SIRT5 inh inactive and CAL PDZ FP-2 32.
Screening Cc1noc(C)c1NC(=O)NCC[C@H]1CC[C@@H](NC(=O)c2ccc(F)cc2)[C@H](CO)O1 returned ERAP1 inh inactive, DENV2 CPE rescue inactive, S100A4 MyoIIA inactive and SIRT5 inh inactive.
Screening CO[C@@H]1CN(C)C(=O)c2ccc(NC(C)=O)cc2OC[C@H](C)N(Cc2cncnc2)C[C@H]1C returned ERAP1 inh inactive, DENV2 CPE rescue inactive, S100A4 MyoIIA inactive and SIRT5 inh inactive.
Screening COc1cc(-c2c(-c3cc(OC)c(OC)c(OC)c3)noc2C)ccc1F returned ERAP1 inh inactive, DENV2 CPE rescue inactive, S100A4 MyoIIA inactive and SIRT5 inh inactive.
For C[C@H]1CCCCO[C@@H](CN(C)C(=O)Nc2ccc3c(c2)OCO3)[C@@H](C)CN([C@@H](C)CO)C(=O)c2cc(NS(=O)(=O)c3cccs3)ccc2O1 the results were ERAP1 inh inactive, DENV2 CPE rescue inconclusive, S100A4 MyoIIA inactive and SIRT5 inh inactive.
For Cc1csc(SC(C)C(=O)NCc2ccc3c(c2)OCO3)n1 (stereo unspecified) the results were ERAP1 inh inactive, DENV2 CPE rescue inactive, CAL PDZ FP-1 inactive, S100A4 MyoIIA inactive, SIRT5 inh inactive and CAL PDZ FP-2 64.
`O=C1CSC(=S)N1Nc1ccccc1` gave ERAP1 inh inactive, DENV2 CPE rescue inactive, CAL PDZ FP-1 inactive, S100A4 MyoIIA inactive, SIRT5 inh inactive and CAL PDZ FP-2 53.
Screening O=C(C[C@@H]1CC[C@H]2[C@@H](COC[C@@H](O)CN2C(=O)c2ccc3c(c2)OCO3)O1)NCCN1CCCCC1 returned ERAP1 inh inactive, DENV2 CPE rescue inactive, S100A4 MyoIIA inactive and SIRT5 inh inactive.
Screening O=C(/C=C/c1ccc([N+](=O)[O-])cc1)NNC(=O)C1CC1 returned ERAP1 inh inactive, DENV2 CPE rescue inactive, CAL PDZ FP-1 inactive, S100A4 MyoIIA inactive, SIRT5 inh inactive and CAL PDZ FP-2 74.
For CCNC(=O)C[C@H]1CC[C@H]2[C@H](COc3ccc(NC(=O)Cc4ccccc4)cc3C(=O)N2C)O1 the results were ERAP1 inh inactive, DENV2 CPE rescue inactive, S100A4 MyoIIA inactive and SIRT5 inh inactive.
`CCOc1ccc(CN2C(=O)c3ccccc3C2=O)cc1C(=O)NC1CC(C)(C)NC(C)(C)C1` gave ERAP1 inh 49, DENV2 CPE rescue inactive, CAL PDZ FP-1 inactive, S100A4 MyoIIA inactive, SIRT5 inh inactive and CAL PDZ FP-2 inactive.
For CC(C)CN1CCCC(N2CCN(c3cccc(Cl)c3)CC2)C1 (stereo unspecified) the results were ERAP1 inh inactive, DENV2 CPE rescue 27, CAL PDZ FP-1 inactive, S100A4 MyoIIA inactive, SIRT5 inh inactive and CAL PDZ FP-2 inactive.
`C[C@@H]1CCCCO[C@H](CN(C)C(=O)NC2CCCCC2)[C@@H](C)CN([C@@H](C)CO)C(=O)c2cc(NC(=O)NC3CCCCC3)ccc2O1` gave ERAP1 inh inactive, DENV2 CPE rescue 47, S100A4 MyoIIA inactive and SIRT5 inh inactive.

From PubChem BioAssay
